According to ChEMBL document CHEMBL4190362, “Synthesis, biological evaluation and quantitative structure-active relationships of 1,3-thiazolidin-4-one derivatives. A promising chemical scaffold endowed with high antifungal potency and low cytotoxicity” (Eur J Med Chem, 2017):
Converted amounts (≈) assume the structure as drawn.

Legend:
Staphylococcus aureus = assay: Antibacterial activity against Staphylococcus aureus assessed as inhibition of microbial growth incubated for 18 to 22 hrs by broth microdilution method; format: functional
Outline: (§1)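 Broth microdilution in Mueller-Hinton II broth following NCCLS recommendations; compounds dissolved in DMSO.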

Staphylococcus warneri = assay: Antibacterial activity against Staphylococcus warneri assessed as inhibition of microbial growth incubated for 18 to 22 hrs by broth microdilution method; format: functional; outline: as §1
Enterococcus faecalis = assay: Antibacterial activity against Streptococcus faecalis assessed as inhibition of microbial growth incubated for 18 to 22 hrs by broth microdilution method; format: functional; outline: as §1
Escherichia coli = assay: Antibacterial activity against Escherichia coli assessed as inhibition of microbial growth incubated for 18 to 22 hrs by broth microdilution method; format: functional; outline: as §1
Proteus mirabilis = assay: Antibacterial activity against Proteus mirabilis assessed as inhibition of microbial growth incubated for 18 to 22 hrs by broth microdilution method; format: functional; outline: as §1
Enterobacter = assay: Antibacterial activity against Enterobacter spp. assessed as inhibition of microbial growth incubated for 18 to 22 hrs by broth microdilution method; format: functional; outline: as §1
Klebsiella oxytoca = assay: Antibacterial activity against Klebsiella oxytoca assessed as inhibition of microbial growth incubated for 18 to 22 hrs by broth microdilution method; format: functional; outline: as §1
Candida albicans = assay: Antifungal activity against Candida albicans clinical isolates assessed as inhibition of microbial growth incubated for 24 hrs by broth microdilution method; format: functional
Outline: (§2)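 Twenty-two clinical Candida isolates (8 C. albicans, 4 C. glabrata, 3 C. tropicalis, 3 C. krusei, 2 C. parapsilosis, 2 C. sake) were identified by colony morphology and biochemistry and subcultured at 35 °C for purity. Compounds were dissolved in DMSO and tested by broth microdilution in Sabouraud dextrose broth per NCCLS/CLSI/EUCAST guidance. Values are geometric mean MIC per species (µg/mL).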

Nakaseomyces glabratus = assay: Antifungal activity against Candida glabrata clinical isolates assessed as inhibition of microbial growth incubated for 24 hrs by broth microdilution method; format: functional; outline: as §2
Candida tropicalis = assay: Antifungal activity against Candida tropicalis clinical isolates assessed as inhibition of microbial growth incubated for 24 hrs by broth microdilution method; format: functional; outline: as §2
Pichia kudriavzevii = assay: Antifungal activity against Candida krusei clinical isolates assessed as inhibition of microbial growth incubated for 24 hrs by broth microdilution method; format: functional; outline: as §2
Candida parapsilosis = assay: Antifungal activity against Candida parapsilosis clinical isolates assessed as inhibition of microbial growth incubated for 24 hrs by broth microdilution method; format: functional; conditions: Lodderomyces parapsilosis; outline: as §2
[Candida] sake = Antifungal activity against Candida sake clinical isolates assessed as inhibition of microbial growth incubated for 24 hrs by broth microdilution method; format: functional; conditions: Fermentozyma sake; outline: as §2
[1] = Cytotoxicity against human Hep2 cells assessed as reduction in cell viability incubated for 24 hrs by trypan blue dye exclusion assay; format: cell-based; conditions: HEp-2 cells
Outline: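 Hep2 (human laryngeal epidermoid carcinoma) cells were exposed to five concentrations from 0.05 to 100 µg/mL for 24 h at 37 °C, and viability was scored by Trypan Blue exclusion as survival fraction. Controls were medium alone, DMSO-treated cells and 1 mM sodium nitroprusside. CC50 is the mean ± SD of at least three independent experiments.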

[2] = Selectivity index, ratio of CC50 for human Hep2 cells to MIC for Candida albicans clinical isolates; format: toxicity; conditions: HEp-2 cells, read-out: Selectivity Index
Outline: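 Calculated as Hep2 CC50 (Trypan Blue exclusion, 24 h, 37 °C) divided by MIC against C. albicans.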

[3] = system: Streptococcus alpha-hemolyticus (Streptococcus sp.); assay: Antibacterial activity against Streptococcus Streptococcus alpha hemolyticus assessed as inhibition of microbial growth incubated for 18 to 22 hrs by broth microdilution method

## CCC/C(C)=N\N=C1/NC(=O)CS1
Staphylococcus aureus
  MIC: ≥ 256 µg/mL
Staphylococcus warneri
  MIC: ≥ 256 µg/mL
Enterococcus faecalis
  MIC: ≥ 256 µg/mL
Escherichia coli
  MIC: ≥ 256 µg/mL
Proteus mirabilis
  MIC: ≥ 256 µg/mL
Enterobacter
  MIC: ≥ 256 µg/mL
Klebsiella oxytoca
  MIC: ≥ 256 µg/mL
Candida albicans
  MIC: 2 µg/mL
Nakaseomyces glabratus
  MIC: 2 µg/mL
Candida tropicalis
  MIC: 2 µg/mL
Pichia kudriavzevii
  MIC: 2 µg/mL
Candida parapsilosis
  MIC: 2 µg/mL
[Candida] sake
  MIC: 2 µg/mL
[1]
  CC50 at 24 h: 93.4 µg/mL (≈ 469 µM)
[2]
  selectivity ratio: 46.5
[3]
  MIC: ≥ 256 µg/mL

## CCC(CC)=N/N=C1\NC(=O)CS1
Staphylococcus aureus
  MIC: ≥ 256 µg/mL
Staphylococcus warneri
  MIC: ≥ 256 µg/mL
Enterococcus faecalis
  MIC: ≥ 256 µg/mL
Escherichia coli
  MIC: ≥ 256 µg/mL
Proteus mirabilis
  MIC: ≥ 256 µg/mL
Enterobacter
  MIC: ≥ 256 µg/mL
Klebsiella oxytoca
  MIC: ≥ 256 µg/mL
Candida albicans
  MIC: 2 µg/mL
Nakaseomyces glabratus
  MIC: 1 µg/mL
Candida tropicalis
  MIC: 4 µg/mL
Pichia kudriavzevii
  MIC: 2 µg/mL
Candida parapsilosis
  MIC: 2 µg/mL
[Candida] sake
  MIC: 2 µg/mL
[1]
  CC50 at 24 h: 49.2 µg/mL (≈ 247 µM)
[2]
  selectivity ratio: 24.5
[3]
  MIC: ≥ 256 µg/mL

## CCCCC/C(C)=N\N=C1/NC(=O)CS1
Staphylococcus aureus
  MIC: ≥ 256 µg/mL
Staphylococcus warneri
  MIC: ≥ 256 µg/mL
Enterococcus faecalis
  MIC: ≥ 256 µg/mL
Escherichia coli
  MIC: ≥ 256 µg/mL
Proteus mirabilis
  MIC: ≥ 256 µg/mL
Enterobacter
  MIC: ≥ 256 µg/mL
Klebsiella oxytoca
  MIC: ≥ 256 µg/mL
Candida albicans
  MIC: 2 µg/mL
Nakaseomyces glabratus
  MIC: 2 µg/mL
Candida tropicalis
  MIC: 4 µg/mL
Pichia kudriavzevii
  MIC: 8 µg/mL
Candida parapsilosis
  MIC: 8 µg/mL
[Candida] sake
  MIC: 8 µg/mL
[1]
  CC50 at 24 h: 71.8 µg/mL (≈ 316 µM)
[2]
  selectivity ratio: 35.5
[3]
  MIC: ≥ 256 µg/mL

## CCCC/C(CC)=N\N=C1/NC(=O)CS1
Staphylococcus aureus
  MIC: ≥ 256 µg/mL
Staphylococcus warneri
  MIC: ≥ 256 µg/mL
Enterococcus faecalis
  MIC: ≥ 256 µg/mL
Escherichia coli
  MIC: ≥ 256 µg/mL
Proteus mirabilis
  MIC: ≥ 256 µg/mL
Enterobacter
  MIC: ≥ 256 µg/mL
Klebsiella oxytoca
  MIC: ≥ 256 µg/mL
Candida albicans
  MIC: 4 µg/mL
Nakaseomyces glabratus
  MIC: 1 µg/mL
Candida tropicalis
  MIC: 1 µg/mL
Pichia kudriavzevii
  MIC: 2 µg/mL
Candida parapsilosis
  MIC: 2 µg/mL
[Candida] sake
  MIC: 4 µg/mL
[1]
  CC50 at 24 h: 46.4 µg/mL (≈ 204 µM)
[2]
  selectivity ratio: 11.5
[3]
  MIC: ≥ 256 µg/mL

## CC1CCC/C1=N/N=C1\NC(=O)CS1 (stereo not given)
Staphylococcus aureus
  MIC: ≥ 256 µg/mL
Staphylococcus warneri
  MIC: ≥ 256 µg/mL
Enterococcus faecalis
  MIC: ≥ 256 µg/mL
Escherichia coli
  MIC: ≥ 256 µg/mL
Proteus mirabilis
  MIC: ≥ 256 µg/mL
Enterobacter
  MIC: ≥ 256 µg/mL
Klebsiella oxytoca
  MIC: ≥ 256 µg/mL
Candida albicans
  MIC: 2 µg/mL
Nakaseomyces glabratus
  MIC: 1 µg/mL
Candida tropicalis
  MIC: 8 µg/mL
Pichia kudriavzevii
  MIC: 2 µg/mL
Candida parapsilosis
  MIC: 2 µg/mL
[Candida] sake
  MIC: 2 µg/mL
[1]
  CC50 at 24 h: 52.8 µg/mL (≈ 250 µM)
[2]
  selectivity ratio: 26
[3]
  MIC: ≥ 256 µg/mL

## CC1CC/C(=N/N=C2\NC(=O)CS2)C1 (stereo not given)
Staphylococcus aureus
  MIC: ≥ 256 µg/mL
Staphylococcus warneri
  MIC: ≥ 256 µg/mL
Enterococcus faecalis
  MIC: ≥ 256 µg/mL
Escherichia coli
  MIC: ≥ 256 µg/mL
Proteus mirabilis
  MIC: ≥ 256 µg/mL
Enterobacter
  MIC: ≥ 256 µg/mL
Klebsiella oxytoca
  MIC: ≥ 256 µg/mL
Candida albicans
  MIC: 2 µg/mL
Nakaseomyces glabratus
  MIC: 2 µg/mL
Candida tropicalis
  MIC: 2 µg/mL
Pichia kudriavzevii
  MIC: 2 µg/mL
Candida parapsilosis
  MIC: 2 µg/mL
[Candida] sake
  MIC: 2 µg/mL
[1]
  CC50 at 24 h: 50.8 µg/mL (≈ 240 µM)
[2]
  selectivity ratio: 25
[3]
  MIC: ≥ 256 µg/mL

## CC1CCCC/C1=N/N=C1\NC(=O)CS1 (stereo not given)
Staphylococcus aureus
  MIC: ≥ 256 µg/mL
Staphylococcus warneri
  MIC: ≥ 256 µg/mL
Enterococcus faecalis
  MIC: ≥ 256 µg/mL
Escherichia coli
  MIC: ≥ 256 µg/mL
Proteus mirabilis
  MIC: ≥ 256 µg/mL
Enterobacter
  MIC: ≥ 256 µg/mL
Klebsiella oxytoca
  MIC: ≥ 256 µg/mL
Candida albicans
  MIC: 2 µg/mL
Nakaseomyces glabratus
  MIC: 1 µg/mL
Candida tropicalis
  MIC: 8 µg/mL
Pichia kudriavzevii
  MIC: 2 µg/mL
Candida parapsilosis
  MIC: 2 µg/mL
[Candida] sake
  MIC: 2 µg/mL
[1]
  CC50 at 24 h: 52.6 µg/mL (≈ 233 µM)
[2]
  selectivity ratio: 26
[3]
  MIC: ≥ 256 µg/mL

## C/C(=N/N=C1\NC(=O)CS1)c1cccs1
Staphylococcus aureus
  MIC: ≥ 256 µg/mL
Staphylococcus warneri
  MIC: ≥ 256 µg/mL
Enterococcus faecalis
  MIC: ≥ 256 µg/mL
Escherichia coli
  MIC: ≥ 256 µg/mL
Proteus mirabilis
  MIC: ≥ 256 µg/mL
Enterobacter
  MIC: ≥ 256 µg/mL
Klebsiella oxytoca
  MIC: ≥ 256 µg/mL
Candida albicans
  MIC: 2 µg/mL
Nakaseomyces glabratus
  MIC: 1 µg/mL
Candida tropicalis
  MIC: 2 µg/mL
Pichia kudriavzevii
  MIC: 8 µg/mL
Candida parapsilosis
  MIC: 16 µg/mL
[Candida] sake
  MIC: 16 µg/mL
[1]
  CC50 at 24 h: > 100 µg/mL
[2]
  selectivity ratio: > 50
[3]
  MIC: ≥ 256 µg/mL

## C/C(=N/N=C1\NC(=O)CS1)c1ccccn1
Staphylococcus aureus
  MIC: ≥ 256 µg/mL
Staphylococcus warneri
  MIC: ≥ 256 µg/mL
Enterococcus faecalis
  MIC: ≥ 256 µg/mL
Escherichia coli
  MIC: ≥ 256 µg/mL
Proteus mirabilis
  MIC: ≥ 256 µg/mL
Enterobacter
  MIC: ≥ 256 µg/mL
Klebsiella oxytoca
  MIC: ≥ 256 µg/mL
Candida albicans
  MIC: 2 µg/mL
Nakaseomyces glabratus
  MIC: 1 µg/mL
Candida tropicalis
  MIC: 1 µg/mL
Pichia kudriavzevii
  MIC: 8 µg/mL
Candida parapsilosis
  MIC: 16 µg/mL
[Candida] sake
  MIC: 16 µg/mL
[1]
  CC50 at 24 h: 56.8 µg/mL (≈ 242 µM)
[2]
  selectivity ratio: 28
[3]
  MIC: ≥ 256 µg/mL

## O=C1CSC(NN=C2CCCC2)=N1
Staphylococcus aureus
  MIC: ≥ 256 µg/mL
Staphylococcus warneri
  MIC: ≥ 256 µg/mL
Enterococcus faecalis
  MIC: ≥ 256 µg/mL
Escherichia coli
  MIC: ≥ 256 µg/mL
Proteus mirabilis
  MIC: ≥ 256 µg/mL
Enterobacter
  MIC: ≥ 256 µg/mL
Klebsiella oxytoca
  MIC: ≥ 256 µg/mL
Candida albicans
  MIC: 2 µg/mL
Nakaseomyces glabratus
  MIC: 2 µg/mL
Candida tropicalis
  MIC: 2 µg/mL
Pichia kudriavzevii
  MIC: 2 µg/mL
Candida parapsilosis
  MIC: 2 µg/mL
[Candida] sake
  MIC: 2 µg/mL
[1]
  CC50 at 24 h: 22.2 µg/mL (≈ 113 µM)
[2]
  selectivity ratio: 11.1
[3]
  MIC: ≥ 256 µg/mL
